Reference: publication PMC7114882 (ACS Omega, 2020)

Tests used:
Type in all cases: cell-based
Jurkat cells [1] = experiment: MTT assay of Jurkat cells with 4 in the presence of inhibitors; settings: 4 (25 μM), 1 h; BAPTA/AM 20 μM
Summary of the method: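 Jurkat cells (1.0 × 10^5 cells/mL) in 10% FBS RPMI 1640 were preincubated with inhibitor for 30 min at 37 °C under 5% CO2, then given test compound (25 μM) for 1 h. After a further 4 h at 37 °C, 0.5% MTT in PBS was added. Formazan was dissolved overnight in 10% SDS/0.01 N HCl and absorbance read at 570 nm.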

[2] = tested on: mitochondrial membrane potential (ΔΨm) of Jurkat cells; experiment: Measurement of mitochondrial membrane potential; settings: 4 25 μM; CCCP 40 μM; DilC1(5) 500 nM
Summary of the method: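 Jurkat cells (2.0 × 10^5) in 10% FBS RPMI 1640 were preincubated with or without CCCP (40 μM) for 30 min at 37 °C under 5% CO2, then exposed to test compound (25 μM) for 1 h. ΔΨm was probed with DilC1(5) (500 nM). Confocal imaging recorded bright field, DilC1(5) emission and compound emission.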

[3] = tested on: Jurkat cells (T-lymphocyte leukemia); experiment: MTT assay of Jurkat cells
Summary of the method: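 Jurkat cells (2.0 × 10^5 cells/mL) were exposed to test compound ([…]) in 10% FBS/RPMI 1640 for 24 h at 37 °C under 5% CO2. After adding 0.5% MTT in PBS and incubating 4 h at 37 °C, formazan was dissolved overnight in 10% SDS/0.01 N HCl. Absorbance was read at 570 nm.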

[4] = tested on: intracellular Ca^2+ in Jurkat cells; experiment: Flow cytometry analysis of Jurkat cells stained with Rhod-2 or Rhod-4; settings: celastrol, Figure S7
Jurkat cells [5] = experiment: Methylene blue staining and TEM of Jurkat cells; settings: 4 25 μM 1 h; celastrol 1 μM 24 h
Summary of the method: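 Jurkat cells (3.0 × 10^6) received test compound (25 μM, 1 h, 37 °C) or celastrol (1 μM, 24 h). Cells were pelleted, washed in ice-cold PBS/0.1% NaN3/0.5% FBS and prefixed in 2.5% glutaraldehyde (4 °C, 40 min). Postfixing used 1% OsO4 (4 °C, 30 min), then agarose embedding and ethanol dehydration. Cells were resin-embedded (60 °C, 3 days) and cut into 150 nm sections for methylene blue light microscopy and TEM.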

CC(=O)OCOC(=O)CN(CC(=O)OCOC(C)=O)c1ccccc1OCCOc1ccccc1N(CC(=O)OCOC(C)=O)CC(=O)OCOC(C)=O [BAPTA/AM, tetrakis(acetoxymethyl)-1,2-bis(2-aminophenoxy)ethane-N,N,N′,N′-tetraacetate]
Inhibition of cell death induced by 4 (MTT, microscopy) (Jurkat cells [1]): negligibly inhibits

N#CC(C#N)=NNc1cccc(Cl)c1 [CCCP, Carbonyl cyanide 3-chlorophenylhydrazone]
Mitochondrial membrane potential (ΔΨm), emission of DilC1(5) [2]: decrease in ΔΨm was also observed

O=C(Nc1ccc2[nH]nc(-c3ccncc3)c2c1)[C@@H]1CCN(CC(=O)N2CCN(c3ccc(-c4ncccn4)cc3)CC2)C1 [SCH772984]
Inhibition of cell death induced by 4 (MTT, microscopy) (Jurkat cells [1]): negligible inhibition

Oc1c2ccccc2c2c3c(cccc13)N=N2 [SP600125]
Inhibition of cell death induced by 4 (MTT, microscopy) (Jurkat cells [1]): negligible inhibition

CN1CCN(CCCN2c3ccccc3Sc3ccc(C(F)(F)F)cc32)CC1 [TFP, trifluoperazine]
EC50 ([3]; Homo sapiens, Jurkat, read-out: EC50, cell death of Jurkat cells): ~50 µM
Cooperative effects with 4 on cell death of Jurkat cells ([3]; TFP with 4 (25 μM), data not shown): negligible

N#CC(=C(/N)Sc1ccccc1N)/C(C#N)=C(/N)Sc1ccccc1N [U0126]
Inhibition of cell death induced by 4 (MTT, microscopy) (Jurkat cells [1]): negligible inhibition

CC1=C(O)C(=O)C=C2C1=CC=C1[C@@]2(C)CC[C@@]2(C)[C@@H]3C[C@](C)(C(=O)O)CC[C@]3(C)CC[C@]12C [celastrol]
Change in mitochondrial Ca2+ concentration (Rhod-2) [4]: small change
Cytoplasmic vacuolization, TEM (Jurkat cells [5]): vacuolization
Cytoplasmic vacuolization, methylene blue staining (Jurkat cells [5]): same intracellular morphological changes
